Key:
Hepatitis C virus [1] = experiment: Antiviral activity against HCV genotype 1b NK/R2AN infected in human Huh7.5.1 cells assessed as reduction in virus replication by luciferase reporter gene assay; assay type: functional, organism-based, Hepacivirus hominis, subtype 1b NK/R2AN, Huh-7
Hepatitis C virus [2] = experiment: Antiviral activity against HCV genotype 2a JFH5a infected in human Huh7.5.1 cells transfected with JFH5a-Rluc-ad34 assessed as reduction in virus proliferation by luciferase reporter gene assay; assay type: functional, cell-based, Hepacivirus hominis, Huh-7
[3] = Cytotoxicity against human Huh7.5.1 cells; assay type: cell-based, Huh-7
Cytochrome P450 3A4 = Cytochrome P450 3A4 (Homo sapiens, UniProt P08684); experiment: Inhibition of human CYP3A4 by luminometry; assay type: ADME
Procedure, shortened: (§1)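 Human CYP1A2, 2C9, 2C19, 2D6 and 3A4 inhibition by P450-Glo luminescent assay per kit protocol; compounds at 100, 50, 10, 5, 1, 0.1 and 0.01 µM; luminometer read-out.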

[4] = Stability in rat plasma assessed as compound remaining t 100 uM after 0.5 hrs by LC-MS/MS method; assay type: ADME, cell-free; details: read-out: Stability
Procedure, shortened: (§2)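 Rat plasma pre-warmed 5 min at 37 °C, mixed with test compound from 100 µM stock (3 into 297 parts), incubated at 37 °C; sampled at 0, 15, 30, 60, 120 min, acetonitrile-precipitated, centrifuged 10 min, supernatant analysed by LC-MS/MS.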

[5] = Half life in Sprague-Dawley rat at 5 mg/kg, iv by LC/MS/MS method; assay type: ADME, organism-based; details: in vivo
Procedure, shortened: (§3)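 Sprague-Dawley rats, 2 male and 1 female per compound per route, parallel design. Vehicle 5% DMSO, 10% solutol, 85% HPBCD; IV 5 mg/kg bolus via tail vein, oral 10 mg/kg. Blood into K2-EDTA tubes at several time points, centrifuged, plasma analysed by LC/MS/MS; non-compartmental analysis.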

Cytochrome P450 1A2 = target: T1, Cytochrome P450 1A2 (Homo sapiens, UniProt P05177); experiment: Inhibition of human CYP1A2 by luminometry; assay type: ADME; procedure, shortened: as §1
T1 sequence (P05177 whole entry): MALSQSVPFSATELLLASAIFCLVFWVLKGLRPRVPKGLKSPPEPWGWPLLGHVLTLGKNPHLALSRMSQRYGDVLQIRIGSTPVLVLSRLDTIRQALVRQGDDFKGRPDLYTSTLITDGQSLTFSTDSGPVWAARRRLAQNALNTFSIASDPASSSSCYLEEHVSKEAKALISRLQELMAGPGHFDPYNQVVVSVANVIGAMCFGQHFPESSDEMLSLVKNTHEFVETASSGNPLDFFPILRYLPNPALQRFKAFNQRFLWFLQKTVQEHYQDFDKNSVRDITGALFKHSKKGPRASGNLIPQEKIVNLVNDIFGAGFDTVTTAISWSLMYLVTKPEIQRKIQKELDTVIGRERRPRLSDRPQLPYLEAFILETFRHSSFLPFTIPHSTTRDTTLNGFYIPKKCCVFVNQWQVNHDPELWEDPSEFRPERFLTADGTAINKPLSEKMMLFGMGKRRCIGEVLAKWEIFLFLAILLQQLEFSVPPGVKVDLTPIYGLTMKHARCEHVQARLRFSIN

Cytochrome P450 2C9 = Cytochrome P450 2C9 (Homo sapiens, UniProt P11712); experiment: Inhibition of human CYP2C9 by luminometry; assay type: ADME; procedure, shortened: as §1
[6] = Stability in rat plasma assessed as compound remaining at 100 uM after 2 hrs by LC-MS/MS method; assay type: ADME, cell-free; details: read-out: Stability; procedure, shortened: as §2
[7] = Stability in rat plasma assessed as compound remaining at 100 uM after 1 hr by LC-MS/MS method; assay type: ADME, cell-free; details: read-out: Stability; procedure, shortened: as §2
[8] = Half life in Sprague-Dawley rat at 10 mg/kg, po by LC/MS/MS method; assay type: ADME, organism-based; details: in vivo; procedure, shortened: as §3
hERG (KCNH2) = hERG (KCNH2) (Homo sapiens, UniProt Q12809); experiment: Inhibition of human ERG at 10 uM by fluorescence polarization assay based ligand binding assay
Cytochrome P450 2D6 = Cytochrome P450 2D6 (Homo sapiens, UniProt P10635); experiment: Inhibition of human CYP2D6 by luminometry; assay type: ADME; procedure, shortened: as §1
Cytochrome P450 2C19 = Cytochrome P450 2C19 (Homo sapiens, UniProt P33261); experiment: Inhibition of human CYP2C19 by luminometry; assay type: ADME; procedure, shortened: as §1
[9] = Stability in human liver microsomes assessed as compound remaining at 1 uM after 0.5 hrs by LC-MS/MS method; assay type: ADME; details: read-out: Stability
Procedure, shortened: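 Pooled human liver microsomal fraction with β-NADPH, compound at 1 µM, incubated over 30 min; remaining compound in supernatant quantified by LC-MS/MS.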

[10] = Oral bioavailability in Sprague-Dawley rat at 10 mg/kg by LC/MS/MS method; assay type: ADME, organism-based; details: in vivo; procedure, shortened: as §3
[11] = Hepatitis C virus, subtype 1b NK/R2AN, Huh-7
[12] = Hepatitis C virus, genotype 2a JFH5a, Huh-7

Chain of Cytochrome P450 3A4 (P08684 whole entry): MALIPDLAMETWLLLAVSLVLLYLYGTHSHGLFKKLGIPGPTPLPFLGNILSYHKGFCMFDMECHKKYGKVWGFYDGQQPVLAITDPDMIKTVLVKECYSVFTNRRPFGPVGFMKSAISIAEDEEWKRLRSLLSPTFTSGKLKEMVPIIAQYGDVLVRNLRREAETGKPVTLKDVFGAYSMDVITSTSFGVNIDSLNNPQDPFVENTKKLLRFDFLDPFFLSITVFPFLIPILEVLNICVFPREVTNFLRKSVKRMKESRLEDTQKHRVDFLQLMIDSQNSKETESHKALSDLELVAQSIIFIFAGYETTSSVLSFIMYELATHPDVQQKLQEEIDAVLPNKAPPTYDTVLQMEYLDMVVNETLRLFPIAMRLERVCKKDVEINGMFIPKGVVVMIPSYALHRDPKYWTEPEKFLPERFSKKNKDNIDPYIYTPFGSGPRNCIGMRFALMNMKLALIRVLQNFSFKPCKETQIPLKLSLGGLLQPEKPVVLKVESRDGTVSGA
Chain of Cytochrome P450 2C19 (P33261 whole entry): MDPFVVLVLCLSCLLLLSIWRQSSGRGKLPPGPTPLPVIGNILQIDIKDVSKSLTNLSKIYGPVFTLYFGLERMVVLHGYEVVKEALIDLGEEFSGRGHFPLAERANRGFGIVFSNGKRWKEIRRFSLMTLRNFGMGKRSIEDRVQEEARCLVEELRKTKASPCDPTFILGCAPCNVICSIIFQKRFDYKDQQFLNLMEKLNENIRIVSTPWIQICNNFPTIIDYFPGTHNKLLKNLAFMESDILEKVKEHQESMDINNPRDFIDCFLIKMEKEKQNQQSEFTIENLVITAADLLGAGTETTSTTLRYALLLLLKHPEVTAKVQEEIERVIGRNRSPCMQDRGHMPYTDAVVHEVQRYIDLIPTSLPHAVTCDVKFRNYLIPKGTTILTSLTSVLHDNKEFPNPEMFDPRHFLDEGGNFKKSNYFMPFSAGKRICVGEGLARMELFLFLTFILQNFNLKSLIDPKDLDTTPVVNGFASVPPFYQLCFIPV
Chain of hERG (KCNH2) (Q12809 whole entry): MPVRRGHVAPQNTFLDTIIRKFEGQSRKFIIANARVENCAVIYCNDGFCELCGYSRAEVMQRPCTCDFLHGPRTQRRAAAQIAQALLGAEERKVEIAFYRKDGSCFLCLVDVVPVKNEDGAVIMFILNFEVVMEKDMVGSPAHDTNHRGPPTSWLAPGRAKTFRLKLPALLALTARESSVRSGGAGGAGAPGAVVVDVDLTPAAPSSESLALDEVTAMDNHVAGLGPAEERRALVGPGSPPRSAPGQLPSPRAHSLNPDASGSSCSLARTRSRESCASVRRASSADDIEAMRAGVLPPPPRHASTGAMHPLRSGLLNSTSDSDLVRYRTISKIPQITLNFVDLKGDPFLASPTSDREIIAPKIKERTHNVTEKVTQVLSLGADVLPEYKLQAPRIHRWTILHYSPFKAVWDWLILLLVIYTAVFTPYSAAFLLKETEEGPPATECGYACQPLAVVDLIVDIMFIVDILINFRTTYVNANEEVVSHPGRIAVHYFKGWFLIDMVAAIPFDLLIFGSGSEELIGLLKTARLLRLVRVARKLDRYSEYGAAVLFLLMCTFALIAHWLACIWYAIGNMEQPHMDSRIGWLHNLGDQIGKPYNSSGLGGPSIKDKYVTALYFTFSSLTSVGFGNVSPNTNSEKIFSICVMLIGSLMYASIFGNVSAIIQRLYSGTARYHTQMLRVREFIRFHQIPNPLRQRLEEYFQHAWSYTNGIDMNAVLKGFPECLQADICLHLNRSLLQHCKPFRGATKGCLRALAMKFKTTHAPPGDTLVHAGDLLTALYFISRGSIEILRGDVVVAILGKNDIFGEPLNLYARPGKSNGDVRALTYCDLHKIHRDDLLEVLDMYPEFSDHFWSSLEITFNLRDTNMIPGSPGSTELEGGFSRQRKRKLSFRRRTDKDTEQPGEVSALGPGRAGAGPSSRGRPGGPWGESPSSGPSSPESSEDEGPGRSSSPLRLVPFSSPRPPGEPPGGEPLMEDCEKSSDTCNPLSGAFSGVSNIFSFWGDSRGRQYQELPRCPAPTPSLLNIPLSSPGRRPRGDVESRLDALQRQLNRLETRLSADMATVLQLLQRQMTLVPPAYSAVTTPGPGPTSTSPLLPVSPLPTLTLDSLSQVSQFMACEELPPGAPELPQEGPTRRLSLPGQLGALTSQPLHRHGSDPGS
Chain of Cytochrome P450 2D6 (P10635 whole entry): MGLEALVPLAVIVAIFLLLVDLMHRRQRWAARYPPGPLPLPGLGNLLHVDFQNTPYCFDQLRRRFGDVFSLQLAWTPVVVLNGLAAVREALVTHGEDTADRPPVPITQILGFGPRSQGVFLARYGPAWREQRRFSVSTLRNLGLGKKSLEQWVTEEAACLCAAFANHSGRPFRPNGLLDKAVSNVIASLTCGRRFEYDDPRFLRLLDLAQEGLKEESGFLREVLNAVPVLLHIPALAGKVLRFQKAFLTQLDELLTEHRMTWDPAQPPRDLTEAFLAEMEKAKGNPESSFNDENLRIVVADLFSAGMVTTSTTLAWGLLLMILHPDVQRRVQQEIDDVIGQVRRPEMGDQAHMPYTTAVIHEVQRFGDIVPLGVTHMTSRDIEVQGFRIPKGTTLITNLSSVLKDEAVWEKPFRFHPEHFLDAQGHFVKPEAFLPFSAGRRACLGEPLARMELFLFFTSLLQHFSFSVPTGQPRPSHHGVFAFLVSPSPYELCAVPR
Chain of Cytochrome P450 2C9 (P11712 whole entry): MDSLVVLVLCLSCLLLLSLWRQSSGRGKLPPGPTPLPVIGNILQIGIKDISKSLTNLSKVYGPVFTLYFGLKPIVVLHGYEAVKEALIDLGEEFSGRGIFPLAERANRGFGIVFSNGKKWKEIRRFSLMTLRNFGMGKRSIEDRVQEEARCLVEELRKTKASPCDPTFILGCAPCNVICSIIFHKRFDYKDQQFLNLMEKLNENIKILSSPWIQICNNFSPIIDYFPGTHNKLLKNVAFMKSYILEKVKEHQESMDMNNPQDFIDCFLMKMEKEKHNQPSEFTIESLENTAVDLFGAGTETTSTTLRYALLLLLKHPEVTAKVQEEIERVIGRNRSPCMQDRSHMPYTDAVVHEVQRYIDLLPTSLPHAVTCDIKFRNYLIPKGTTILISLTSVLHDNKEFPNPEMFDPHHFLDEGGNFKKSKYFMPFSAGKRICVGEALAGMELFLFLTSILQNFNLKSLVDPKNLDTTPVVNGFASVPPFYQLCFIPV

SMILES | EC50 (Hepatitis C virus [1]; [11]) | EC50 (Hepatitis C virus [2]; [12]) | CC50 [3] | further results
COC(=O)N[C@@H](C(=O)N1CCC[C@H]1C(=O)Nc1ccc(-c2ccc(NC(=O)[C@@H]3CCCN3C(=O)[C@H](NC(=O)OC)c3ccccc3)cc2)cc1)c1ccccc1 | – | – | > 25 µM | –
COC(=O)N[C@@H](C(=O)N1CCC[C@H]1C(=O)Nc1ccc(-c2ccc(NC(=O)[C@@H]3CCCN3C(=O)[C@H](NC(=O)OC)c3ccccc3)cc2C(F)(F)F)c(C(F)(F)F)c1)c1ccccc1 (stereo in doubt; form 2) | – | – | > 25 µM | EC50 (Hepatitis C virus [1]; huh-7): 27.9 nM; EC50 (Hepatitis C virus [2]; huh-7): 332 nM
COC(=O)N[C@@H](C(=O)N1CCC[C@@H]1C(=O)Nc1ccc(-c2ccc(NC(=O)[C@H]3CCCN3C(=O)[C@H](NC(=O)OC)c3ccccc3)cc2)cc1)c1ccccc1 | 83 nM | 1770 nM | > 25 µM | –
COC(=O)N[C@@H](C(=O)N1CCC[C@H]1C(=O)Nc1ccc(-c2ccc(NC(=O)[C@@H]3CCCN3C(=O)[C@H](NC(=O)OC)c3ccccc3)cc2C(F)(F)F)c(C(F)(F)F)c1)c1ccccc1 (stereo in doubt; form 1) | – | – | – | EC50 (Cytochrome P450 3A4): 4.64 µM; remaining at 0.5 h, 100 µM [4]: 93%; half-life [5]: 174 min; EC50 (Cytochrome P450 1A2): 78.8 µM; EC50 (Cytochrome P450 2C9): 660 nM; remaining at 2 h, 100 µM [6]: 99%; remaining at 1 h, 100 µM [7]: 99%; half-life [8]: 228 min; inhibition at 10 µM (hERG (KCNH2)): 7.98%; EC50 (Hepatitis C virus [1]; huh-7): 0.0025 nM; EC50 (Cytochrome P450 2D6): > 100 µM; EC50 (Cytochrome P450 2C19): 4.64 µM; remaining at 0.5 h, 1 µM [9]: 79%; bioavailability [10]: 11.7%; EC50 (Hepatitis C virus [2]; huh-7): 0.025 nM

Further lines, with some results ahead:

EC50 (Hepatitis C virus [1]; [11]) | SMILES | EC50 (Hepatitis C virus [2]; [12]) | CC50 [3] | further results
0.035 nM | COC(=O)N[C@@H](C(=O)N1CCC[C@H]1C(=O)Nc1ccc(-c2ccc(NC(=O)[C@@H]3CCCN3C(=O)[C@H](NC(=O)OC)c3ccccc3)cc2C)c(C)c1)c1ccccc1 | 0.32 nM | > 25 µM | –
2.2 nM | COC(=O)N[C@@H](C(=O)N1CCC[C@@]1(C)C(=O)Nc1ccc(-c2ccc(NC(=O)[C@]3(C)CCCN3C(=O)[C@H](NC(=O)OC)c3ccccc3)cc2)cc1)c1ccccc1 | 3.3 nM | > 25 µM | –
0.027 nM | COC(=O)N[C@@H](C(=O)N1CSC[C@H]1C(=O)Nc1ccc(-c2ccc(NC(=O)[C@@H]3CSCN3C(=O)[C@H](NC(=O)OC)c3ccccc3)cc2)cc1)c1ccccc1 | 15.5 nM | > 25 µM | –
2.1 nM | COC(=O)N[C@@H](C(=O)N1CCCC[C@H]1C(=O)Nc1ccc(-c2ccc(NC(=O)[C@@H]3CCCCN3C(=O)[C@H](NC(=O)OC)c3ccccc3)cc2)cc1)c1ccccc1 | 180 nM | > 25 µM | –
0.009 nM | COC(=O)N[C@@H](C(=O)N1CCC[C@H]1C(=O)Nc1ccc2c(c1)Cc1cc(NC(=O)[C@@H]3CCCN3C(=O)[C@H](NC(=O)OC)c3ccccc3)ccc1-2)c1ccccc1 | 5.6 nM | > 25 µM | –
0.004 nM | COC(=O)N[C@@H](C(=O)N1CCC[C@H]1C(=O)Nc1ccc2c(c1)C(=O)c1cc(NC(=O)[C@@H]3CCCN3C(=O)[C@H](NC(=O)OC)c3ccccc3)ccc1-2)c1ccccc1 | 4.3 nM | > 25 µM | –

From ChEMBL document CHEMBL3608246, “Novel benzidine and diaminofluorene prolinamide derivatives as potent hepatitis C virus NS5A inhibitors” (Eur J Med Chem, 2015)
